Assay [1] has as its system Rattus norvegicus. As to the kind of experiment: Effect of compound was measured on serum total triglycerides in male Dawley rats at the dose of 0.4 mmol/kg (day+7). In kind it is functional, organism-based. Put shortly: (§1)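 Serum triglycerides were measured with an enzymatic triglyceride reagent on a bichromatic analyzer. Rats were male Sprague-Dawley (180-210 g) fed a high-cholesterol diet, n = 6 per group, dosed orally twice daily for 14 days in 0.25% methylcellulose or vehicle. They were fasted 16-18 h before blood collection on days -1, +4, +7, +10 (orbital plexus, light ether) and +14 (aorta). Analysis was repeated-measures ANOVA with Duncan's test.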

The nature of assay [2]: Effect of compound was measured on serum heparin-MnCl2 precipated ipoprotein Dawley rats at 0.4 mmol/kg dose(day+4). In kind it is functional. Put shortly: (§2)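 Cholesterol-fed male Sprague-Dawley rats, n = 6 per group, given compound or 0.25% methylcellulose orally twice daily for 14 days, and fasted 16-18 h before each bleed (days -1, +4, +7, +10, +14). Heparin-MnCl2 precipitable lipoprotein cholesterol was taken as serum total cholesterol minus α-lipoprotein cholesterol. It is reported as a ratio to α-LP cholesterol ± SD. Analysis was ANOVA with repeated measures and Duncan's test.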

Assay [3] deals with Rattus norvegicus. As to the kind of experiment: Effect of compound was measured on serum total cholesterol in male Dawley rats at the dose of 0.4 mmol/kg (day+7). In kind it is functional, organism-based. Summed up:
(§3)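 Serum total cholesterol was measured enzymatically on a bichromatic analyzer. Serum was separated after clotting on ice (2000g, 10 min), held at 4 °C and assayed within 48 h. Rats were male Sprague-Dawley on a high-cholesterol diet, n = 6, dosed orally twice daily for 14 days in 0.25% methylcellulose (1.0 mL/100 g). They were fasted 16-18 h before each bleed. Results are in mg/dL ± SD.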

Assay [4] can be described thus: Effect of compound was measured on serum heparin-MnCl2 precipated ipoprotein Dawley rats at 0.4 mmol/kg dose(day+7). In kind it is functional. Put shortly: as §2
Assay [5] relates to Rattus norvegicus. The assay is described as follows: Effect of compound was measured on serum total triglycerides in male Dawley rats at the dose of 0.4 mmol/kg (day+4). In kind it is functional, organism-based. Put shortly: as §1
Assay [6] can be described thus: Effect of compound was measured on serum heparin-MnCl2 precipated ipoprotein Dawley rats at 0.4 mmol/kg dose(day-1). In kind it is functional. Put shortly: as §2
For assay [7], the system named is Rattus norvegicus. The assay is described as follows: Effect of compound was measured on serum total cholesterol in male Dawley rats at the dose of 0.4 mmol/kg (day+4). In kind it is functional, organism-based. Put shortly: as §3
In assay [8] the test system is Rattus norvegicus. The assay is described as follows: Effect of compound was measured on serum alpha-lipoprotein in male Dawley rats at the dose of 0.4 mmol/kg (day-1). In kind it is functional, organism-based. Summed up: (§4)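 Male Sprague-Dawley rats (180-210 g) fed a high-cholesterol diet for 1 week before and throughout dosing. Groups of n = 6 were dosed orally twice daily for 14 days in 0.25% methylcellulose, with vehicle controls. Rats were fasted 16-18 h before orbital bleeds on days -1, +4, +7 and +10, and by aortic exsanguination on day +14. Serum α-lipoprotein cholesterol was measured by polyanionic precipitation, in mg/dL ± SD.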

The subject of assay [9] is Rattus norvegicus. As to the kind of experiment: Effect of compound was measured on serum alpha-lipoprotein in male Dawley rats at the dose of 0.4 mmol/kg (day+10). In kind it is functional, organism-based. Put shortly:
as §4

Assay [10] deals with Rattus norvegicus. As to the kind of experiment: Effect of compound was measured on serum alpha-lipoprotein in male Dawley rats at the dose of 0.4 mmol/kg (day+7). In kind it is functional, organism-based. Summed up:
as §4

In assay [11] the test system is Rattus norvegicus. The assay is described as follows: Effect of compound was measured on serum total triglycerides in male Dawley rats at the dose of 0.4 mmol/kg (day-1). In kind it is functional, organism-based. Summed up:
as §1

Assay [12] is described as follows: Effect of compound was measured on serum heparin-MnCl2 precipated ipoprotein Dawley rats at 0.4 mmol/kg dose(day+10). In kind it is functional. Put shortly: as §2
Assay [13] in a line: Effect of compound on liver to body weight ratio in male Dawley rats at the dose of 0.4 mmol/kg. In kind it is functional. Summed up:
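Male Sprague-Dawley rats (180-210 g) were kept on a cholesterol-rich diet and dosed orally twice daily for 14 days in 0.25% methylcellulose; vehicle controls received the same; n = 6 per group. After a 16-18 h fast, rats were exsanguinated at day +14. Livers were removed, rinsed in ice-cold buffer, blotted and weighed, and related to body weight. Data were analysed by repeated-measures ANOVA with Duncan's multiple range test.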

Assay [14] concerns Rattus norvegicus. The assay is described as follows: Effect of compound on liver TG levels in male Dawley rats at the dose of 0.4 mmol/kg. In kind it is functional. On the set-up: unit: g/100 g wet liver. Put shortly: (§5)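 Male Sprague-Dawley rats (180-210 g) were kept on a high-cholesterol diet for 1 week before and throughout treatment. Groups of n = 6 received drug in 0.25% methylcellulose orally twice daily for 14 days, or vehicle. After a 16-18 h fast, livers were excised at day +14 and homogenized in 0.1 M Tris-HCl pH 7.2 with 1.15% KCl. Lipids were extracted from 25% w/v homogenate and reported as g/100 g wet liver ± SD; groups compared by ANOVA and Duncan's test.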

For assay [15], the system named is Rattus norvegicus. As to the kind of experiment: Effect of compound was measured on serum total triglycerides in male Dawley rats at the dose of 0.4 mmol/kg (day+14). In kind it is functional, organism-based. Put shortly: as §1
The test system of assay [16] is Rattus norvegicus. The assay is described as follows: Effect of compound was measured on serum alpha-lipoprotein in male Dawley rats at the dose of 0.4 mmol/kg (day+4). In kind it is functional, organism-based. Summed up:
as §4

Assay [17] concerns Rattus norvegicus. The assay is described as follows: Effect of compound was measured on serum total triglycerides in male Dawley rats at the dose of 0.4 mmol/kg (day+10). In kind it is functional, organism-based. Put shortly:
as §1

Assay [18] concerns Rattus norvegicus. The assay is described as follows: Effect of compound was measured on serum alpha-lipoprotein in male Dawley rats at the dose of 0.4 mmol/kg (day14). In kind it is functional, organism-based. Summed up: as §4
Assay [19] deals with Rattus norvegicus. The assay is described as follows: Effect of compound on liver CH levels in male Dawley rats at the dose of 0.4 mmol/kg. In kind it is functional. Further details: unit: g/100 g wet liver. Summed up: as §5
For assay [20], the system named is Rattus norvegicus. The assay is described as follows: Effect of compound was measured on serum total cholesterol in male Dawley rats at the dose of 0.4 mmol/kg (day+14). In kind it is functional, organism-based. Summed up:
as §3

Assay [21] is described as follows: Effect of compound was measured on serum heparin-MnCl2 precipated ipoprotein Dawley rats at 0.4 mmol/kg dose(day+14). In kind it is functional. Summed up:
as §2

Assay [22] concerns Rattus norvegicus. The assay is described as follows: Effect of compound was measured on serum total cholesterol in male Dawley rats at the dose of 0.4 mmol/kg (day-1). In kind it is functional, organism-based. Summed up:
as §3

Assay [23] has as its system Rattus norvegicus. The assay is described as follows: Effect of compound was measured on serum total cholesterol in male Dawley rats at the dose of 0.4 mmol/kg (day+10). In kind it is functional, organism-based. Summed up:
as §3

For the molecule `CCOC(=O)C(C)(C)Oc1ccc(Cl)cc1` [CLOFIBRATE], the Serum total triglycerides stood at 169 mg/dL in the assay on Rattus norvegicus [1]; 141 mg/dL with Rattus norvegicus [5]; 266 mg/dL in the assay with Rattus norvegicus [11]; 155 mg/dL with Rattus norvegicus [15]; 196 mg/dL in the assay on Rattus norvegicus [17]. Moreover, the Ratio in assay [2] came out at 2.54; in [4] it was 3.12; in [6], 3.81; in assay [12], 4.89; in [13], 6.2; in assay [21] it was 4.76. In addition, the serum total cholesterol with Rattus norvegicus [3] is 209 mg/dL; in the assay on Rattus norvegicus [7] it was 127 mg/dL; in the assay with Rattus norvegicus [20], 302 mg/dL; in the assay on Rattus norvegicus [22], 202 mg/dL; in the assay on Rattus norvegicus [23], 316 mg/dL. The alpha-lipoprotein cholesterol in the assay with Rattus norvegicus [8] is 44.4 mg/dL; in the assay with Rattus norvegicus [9], 51.7 mg/dL; in the assay with Rattus norvegicus [10] it was 52.7 mg/dL; in the assay with Rattus norvegicus [16], 38.5 mg/dL; in the assay on Rattus norvegicus [18], 55 mg/dL. In addition, the “Liver TG” value in the assay on Rattus norvegicus [14] is on record as 1.84. In addition, the “Liver CH levels” value in the assay on Rattus norvegicus [19] came out at 3.58.
`NC1=C(O)C(=O)C(c2ccc(Cl)cc2)O1` (centres undefined): the Serum total triglycerides in the assay on Rattus norvegicus [1] worked out at 128 mg/dL; in the assay on Rattus norvegicus [5], 147 mg/dL; in the assay with Rattus norvegicus [11], 179 mg/dL; in the assay with Rattus norvegicus [15] it was 119 mg/dL; in the assay on Rattus norvegicus [17] it was 158 mg/dL. Moreover, the Ratio in assay [2] is 3.43; in assay [4], 5.59; in [6], 3.65; in assay [12] it was 7.13; in assay [13], 4.1; in assay [21], 6.31. Also, the serum total cholesterol in the assay with Rattus norvegicus [3] was determined as 252 mg/dL; with Rattus norvegicus [7], 138 mg/dL; with Rattus norvegicus [20], 278 mg/dL; in the assay with Rattus norvegicus [22], 193 mg/dL; in the assay with Rattus norvegicus [23], 344 mg/dL. Further, the alpha-lipoprotein cholesterol with Rattus norvegicus [8] was determined as 43.8 mg/dL; in the assay on Rattus norvegicus [9], 43.7 mg/dL; in the assay with Rattus norvegicus [10], 43 mg/dL; in the assay on Rattus norvegicus [16], 33.2 mg/dL; in the assay on Rattus norvegicus [18], 38.8 mg/dL. In addition, the “Liver TG” value in the assay on Rattus norvegicus [14] turned out to be 2.8. In addition, the “Liver CH levels” value with Rattus norvegicus [19] is on record as 4.03.
`O=C1OC(c2ccc(Cl)cc2)C(=O)C1=O` (centres undefined): the Serum total triglycerides in the assay with Rattus norvegicus [1] was 164 mg/dL; in the assay with Rattus norvegicus [5] it was 198 mg/dL; in the assay on Rattus norvegicus [11], 268 mg/dL; in the assay on Rattus norvegicus [15], 105 mg/dL; in the assay with Rattus norvegicus [17] it was 151 mg/dL. For the same molecule, the Ratio in [2] stood at 5.63; in [4], 12.6; in assay [6], 5.76; in [12] it was 11.9; in assay [13] it was 4; in assay [21], 5.75. The serum total cholesterol with Rattus norvegicus [3] is 377 mg/dL; in the assay with Rattus norvegicus [7] it was 205 mg/dL; with Rattus norvegicus [20] it was 217 mg/dL; with Rattus norvegicus [22] it was 250 mg/dL; in the assay with Rattus norvegicus [23] it was 356 mg/dL. Also, the alpha-lipoprotein cholesterol turned out to be 40.3 mg/dL in the assay with Rattus norvegicus [8]; 29 mg/dL with Rattus norvegicus [9]; 30.5 mg/dL with Rattus norvegicus [10]; 32 mg/dL in the assay on Rattus norvegicus [16]; 34.2 mg/dL in the assay on Rattus norvegicus [18]. In addition, in the assay with Rattus norvegicus [14], the “Liver TG” value stood at 3.76. Moreover, the “Liver CH levels” value with Rattus norvegicus [19] is reported as 4.9.

(Values after ChEMBL document CHEMBL1121938, “Hypocholesterolemic and antiaggregatory properties of 2-hydroxytetronic acid redox analogues an their relationship to clofibric acid” (1982).)
